These results are taken from ChEMBL document CHEMBL1154942, “Design, synthesis and evaluation of carbamate-modified (-)-N(1)-phenethylnorphysostigmine derivatives as selective butyrylcholinesterase inhibitors” (Bioorg Med Chem Lett, 2010).

One experiment concerns the target T1, Acetylcholinesterase (Mus musculus, UniProt P21836).
T1 sequence (P21836 whole entry): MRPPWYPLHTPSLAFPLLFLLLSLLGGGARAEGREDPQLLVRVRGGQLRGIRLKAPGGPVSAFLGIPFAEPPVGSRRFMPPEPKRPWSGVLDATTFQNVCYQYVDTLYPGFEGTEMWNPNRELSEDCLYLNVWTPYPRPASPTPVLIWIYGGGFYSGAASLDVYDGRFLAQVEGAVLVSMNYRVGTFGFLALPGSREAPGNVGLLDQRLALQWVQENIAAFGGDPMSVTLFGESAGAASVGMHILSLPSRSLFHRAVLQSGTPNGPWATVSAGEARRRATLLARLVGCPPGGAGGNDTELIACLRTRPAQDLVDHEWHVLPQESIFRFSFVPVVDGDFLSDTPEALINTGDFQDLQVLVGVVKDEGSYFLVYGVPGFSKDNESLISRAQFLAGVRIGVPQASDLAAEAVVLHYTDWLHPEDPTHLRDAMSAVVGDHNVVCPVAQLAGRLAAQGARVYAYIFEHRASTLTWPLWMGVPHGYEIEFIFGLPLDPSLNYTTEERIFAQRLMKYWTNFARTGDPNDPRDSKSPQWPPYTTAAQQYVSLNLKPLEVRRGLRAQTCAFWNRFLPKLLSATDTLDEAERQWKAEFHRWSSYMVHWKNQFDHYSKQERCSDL
Briefly: Inhibition of mouse brain AChE after 1 hr by modified Ellman's colorimetric method. The method, boiled down:
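Enzyme from mouse brain extract. Compounds preincubated with enzyme 1 h at 37 °C, then acetylthiocholine plus DTNB added. Absorbance read at 415 nm at 2 min intervals. Activity expressed as percent of DMSO solvent control. Seven concentrations tested. IC50 from nonlinear regression of sigmoidal dose–response, accepted only if r² ≥ 0.95. Mean of at least four independent measurements.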

For the next experiment, the target named is Cholinesterase (Mus musculus, UniProt Q03311). The experiment can be described thus: Inhibition of mouse serum BChE after 1 hr by modified Ellman's colorimetric method. In short, it runs like this: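 Enzyme from mouse serum extract. Compounds preincubated with enzyme 1 h at 37 °C, then butyrylthiocholine plus DTNB added. Absorbance read at 415 nm at 2 min intervals. Activity expressed as percent of DMSO solvent control. Seven concentrations tested. IC50 from nonlinear regression of sigmoidal dose–response, accepted only if r² ≥ 0.95. Mean of at least four independent measurements.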
Cholinesterase, sequence (Q03311 whole entry): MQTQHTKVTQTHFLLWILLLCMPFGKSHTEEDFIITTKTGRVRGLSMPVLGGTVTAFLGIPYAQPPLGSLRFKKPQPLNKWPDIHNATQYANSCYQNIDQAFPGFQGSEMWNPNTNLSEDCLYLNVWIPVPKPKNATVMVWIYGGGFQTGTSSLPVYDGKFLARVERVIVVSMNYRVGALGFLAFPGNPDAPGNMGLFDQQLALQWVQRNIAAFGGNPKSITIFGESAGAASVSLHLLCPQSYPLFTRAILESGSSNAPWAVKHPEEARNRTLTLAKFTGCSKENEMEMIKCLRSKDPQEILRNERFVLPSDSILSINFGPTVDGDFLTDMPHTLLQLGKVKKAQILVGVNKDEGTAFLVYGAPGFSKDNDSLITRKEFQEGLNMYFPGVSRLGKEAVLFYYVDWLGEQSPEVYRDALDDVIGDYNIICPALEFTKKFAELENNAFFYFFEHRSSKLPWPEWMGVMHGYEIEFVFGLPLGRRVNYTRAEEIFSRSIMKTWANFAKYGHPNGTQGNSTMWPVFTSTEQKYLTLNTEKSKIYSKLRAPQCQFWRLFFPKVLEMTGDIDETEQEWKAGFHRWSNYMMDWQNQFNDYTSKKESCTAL
For orientation: Ellman's reagent forms a yellow product with free thiols.

`CN1c2ccc(OC(=O)Nc3ccc4c(c3)OCO4)cc2[C@]2(C)CCN(CCc3ccccc3)[C@H]12`: the figures for the IC50 on Acetylcholinesterase and against Cholinesterase were 1900 nM and 100 nM, respectively.

On to `CN1c2ccc(OC(=O)Nc3ccc(Oc4ccccc4)cc3)cc2[C@]2(C)CCN(CCc3ccccc3)[C@H]12`, for which the IC50 was more than 100000 nM against Acetylcholinesterase and 2000 nM against Cholinesterase.

With `CNC(=O)Oc1ccc2c(c1)[C@]1(C)CCN(C)[C@@H]1N2C` [PHYSOSTIGMINE], the results for the IC50 against Acetylcholinesterase and against Cholinesterase were 40 nM and 280 nM, respectively.

As for `CN1c2ccc(OC(=O)Nc3ccccc3)cc2[C@]2(C)CCN(CCc3ccccc3)[C@H]12`, the IC50 was determined as 1600 nM on Acetylcholinesterase and 340 nM against Cholinesterase.

As for `CN1c2ccc(OC(=O)Nc3ccc4ccccc4c3)cc2[C@]2(C)CCN(CCc3ccccc3)[C@H]12`, the IC50 came out at 44000 nM at Acetylcholinesterase and 580 nM on Cholinesterase.

Regarding `CN1c2ccc(OC(=O)Nc3ccc(C(C)(C)C)cc3)cc2[C@]2(C)CCN(CCc3ccccc3)[C@H]12`, the figures for the IC50 on Acetylcholinesterase and on Cholinesterase were 15000 nM and 430 nM, respectively.

`CNC(=O)Oc1ccc2c(c1)[C@]1(C)CCN(CCc3ccccc3)[C@@H]1N2C`: the figures for the IC50 against Acetylcholinesterase and against Cholinesterase were 170 nM and 10 nM, respectively.

Regarding `CC(=O)c1ccc(NC(=O)Oc2ccc3c(c2)[C@]2(C)CCN(CCc4ccccc4)[C@@H]2N3C)cc1`, the IC50 was more than 100000 nM at Acetylcholinesterase and 5900 nM against Cholinesterase.

`COc1ccc(NC(=O)Oc2ccc3c(c2)[C@]2(C)CCN(CCc4ccccc4)[C@@H]2N3C)cc1OC`: the figures for the IC50 against Acetylcholinesterase and against Cholinesterase were 11000 nM and 97 nM, respectively.

On to `CN(C)c1ccc(NC(=O)Oc2ccc3c(c2)[C@]2(C)CCN(CCc4ccccc4)[C@@H]2N3C)cc1`, for which the results for the 50% inhibitory concentration (IC50) against Acetylcholinesterase and against Cholinesterase were more than 100000 nM and 79 nM, respectively.

With `CCCCCCNC(=O)Oc1ccc2c(c1)[C@]1(C)CCN(CCc3ccccc3)[C@@H]1N2C`, the values for the IC50 on Acetylcholinesterase and against Cholinesterase were 970 nM and 14 nM, respectively.

As for `CN1c2ccc(OC(=O)NCc3ccccc3)cc2[C@]2(C)CCN(CCc3ccccc3)[C@H]12`, the IC50 against Acetylcholinesterase came out at 180 nM; on Cholinesterase, 6.6 nM.

With `CCCCCCOc1ccc(NC(=O)Oc2ccc3c(c2)[C@]2(C)CCN(CCc4ccccc4)[C@@H]2N3C)cc1`, the IC50 against Acetylcholinesterase was more than 100000 nM; on Cholinesterase, 1400 nM.

As to `CN1c2ccc(OC(=O)Nc3ccc(Cl)cc3)cc2[C@]2(C)CCN(CCc3ccccc3)[C@H]12`, the IC50 at Acetylcholinesterase was more than 100000 nM; at Cholinesterase, 370 nM.

`CN1c2ccc(OC(=O)Nc3ccc([N+](=O)[O-])cc3)cc2[C@]2(C)CCN(CCc3ccccc3)[C@H]12`: the half-inhibitory concentration (IC50) was more than 100000 nM against Acetylcholinesterase and 6700 nM against Cholinesterase.

As for `CCCCc1ccc(NC(=O)Oc2ccc3c(c2)[C@]2(C)CCN(CCc4ccccc4)[C@@H]2N3C)cc1`, the IC50 was 48000 nM on Acetylcholinesterase and 980 nM at Cholinesterase.

`CN1c2ccc(OC(=O)NCCc3ccccc3)cc2[C@]2(C)CCN(CCc3ccccc3)[C@H]12`: the half-maximal inhibitory concentration (IC50) on Acetylcholinesterase was 450 nM; against Cholinesterase, 16 nM.

As to `CC(C)c1ccc(NC(=O)Oc2ccc3c(c2)[C@]2(C)CCN(CCc4ccccc4)[C@@H]2N3C)cc1` [PHENETHYLCYMSERINE], the IC50 was more than 100000 nM on Acetylcholinesterase and 540 nM against Cholinesterase.

For `CN1c2ccc(OC(=O)Nc3ccc(-c4ccccc4)cc3)cc2[C@]2(C)CCN(CCc3ccccc3)[C@H]12`, the IC50 on Acetylcholinesterase is more than 100000 nM; against Cholinesterase it was 1100 nM.

Consider `CN1c2ccc(OC(=O)NC3CCCCC3)cc2[C@]2(C)CCN(CCc3ccccc3)[C@H]12`, for which the IC50 against Acetylcholinesterase was determined as 5600 nM; against Cholinesterase it was 22 nM.

`COc1ccc(NC(=O)Oc2ccc3c(c2)[C@]2(C)CCN(CCc4ccccc4)[C@@H]2N3C)cc1`: the values for the IC50 on Acetylcholinesterase and against Cholinesterase were 33000 nM and 83 nM, respectively.

With `CN1c2ccc(OC(=O)NCC3CCCCC3)cc2[C@]2(C)CCN(CCc3ccccc3)[C@H]12`, the IC50 on Acetylcholinesterase is 2500 nM; on Cholinesterase it was 1.8 nM.

One may read the IC50 as the concentration at which inhibition is half-maximal. Higher therefore signals a need for much substance.
